ChEMBL document CHEMBL4118203, “Optimized synthesis and antiproliferative activity of desTHPdactylolides” (Bioorg Med Chem, 2018)

Legend:
[1] = test system: LNCaP; experiment: Antiproliferative activity against docetaxel-sensitive human LNCAP cells after 3 days by WST-1 assay; type: functional, cell-based; conditions: 72 h
In short: (§1)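 Cells grown at 37 °C, 5% CO2: PC-3 and LNCaP in RPMI-1640, DU145 in EMEM, each with 10% FBS and 1% penicillin/streptomycin. Plated at 3,200 cells/well and exposed to a range of doses for 3 days, with DMSO vehicle control. WST-1 reagent was then added for 3 h at 37 °C and absorbance read at 430 nm. IC50 is the mean of at least triplicate runs.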

[2] = test system: DU-145; experiment: Antiproliferative activity against docetaxel-sensitive human DU145 cells after 3 days by WST-1 assay; type: functional, cell-based; conditions: DU-145, 72 h; in short: as §1
[3] = test system: PC-3; experiment: Antiproliferative activity against human PC3 cells after 72 hrs by methylene blue staining based assay; type: functional, cell-based; conditions: PC-3, 72 h
[4] = Resistance index, ratio of IC50 for human DU145/DTX cells to IC50 for docetaxel-sensitive human DU145 cells; type: functional
[5] = Antiproliferative activity against human DU145/DTX cells after 3 days by WST-1 assay; type: functional, cell-based; conditions: DU-145, 72 h
In short: (§2)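 Docetaxel-resistant lines were derived from DU145 or PC-3 over one year by stepwise-increasing docetaxel, starting at the parental IC50. Cells were kept continuously in docetaxel, with medium changed every 2–3 days. For the assay, cells were plated at 3,200/well and treated with a dose range for 3 days against DMSO vehicle. WST-1 was added for 3 h at 37 °C and absorbance read at 430 nm. IC50 is the mean of at least triplicates.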

[6] = Resistance index, ratio of IC50 for human PC3/DTX cells to IC50 for docetaxel-sensitive human PC3 cells; type: functional
[7] = Antiproliferative activity against human PC3/DTX cells after 3 days by WST-1 assay; type: functional, cell-based; conditions: 72 h; in short: as §2
[8] = test system: PC-3; experiment: Antiproliferative activity against docetaxel-sensitive human PC3 cells after 3 days by WST-1 assay; type: functional, cell-based; conditions: PC-3, 72 h; in short: as §1

| SMILES | IC50 [1] | IC50 [2] | IC50 [3] | Ratio IC50 [4] | IC50 [5] | Ratio IC50 [6] | IC50 [7] | IC50 [8] |
| --- | --- | --- | --- | --- | --- | --- | --- | --- |
| C/C1=C/C=C/C(=O)O[C@H](CO)C/C(C)=C/COCC/C=C/C(=O)C1 | 19.3 µM | 17.8 µM | 3.05 µM | 0.8 | 14.1 µM | 0.9 | 14.4 µM | 16.1 µM |
| C=C1C[C@H]2C/C=C/C(=O)C/C(C)=C\C=C\C(=O)OC(C=O)C/C(C)=C/[C@@H](C1)O2 (stereo not given in full) |  |  | 0.75 µM |  |  |  |  |  |
| COc1ccc(COC[C@@H]2C/C(C)=C/COCC/C=C/C(=O)C/C(C)=C\C=C\C(=O)O2)cc1 | 8.27 µM | 9.21 µM |  | >2.2 | > 20 µM | >2.6 | > 20 µM | 7.66 µM |
| C/C1=C/C=C/C(=O)O[C@H](C=O)C/C(C)=C/COCC/C=C/C(=O)C1 | 13.5 µM | 11.6 µM | 4.02 µM | 1.3 | 15.3 µM | 1.3 | 15.4 µM | 11.9 µM |
| C/C1=C/C=C/C(=O)O[C@@H](CO)C/C(C)=C/COCC/C=C/C(=O)C1 | > 30 µM | > 30 µM |  |  | > 30 µM |  | > 30 µM | > 30 µM |
| C/C1=C/C=C/C(=O)O[C@@H](C=O)C/C(C)=C/COCC/C=C/C(=O)C1 | 3.22 µM | 5.41 µM |  | 1.5 | 8.03 µM | 0.8 | 4.41 µM | 5.27 µM |
| COc1ccc(COC[C@H]2C/C(C)=C/COCC/C=C/C(=O)C/C(C)=C\C=C\C(=O)O2)cc1 | 2.85 µM | 3.16 µM |  | 1 | 3.2 µM | 0.6 | 3.77 µM | 6.31 µM |
| CC(=O)O[C@@]12CO[C@@H]1C[C@H](O)[C@@]1(C)C(=O)[C@H](O)C3=C(C)[C@@H](OC(=O)[C@H](O)[C@@H](NC(=O)OC(C)(C)C)c4ccccc4)C[C@@](O)([C@@H](OC(=O)c4ccccc4)[C@H]21)C3(C)C [DOCETAXEL ANHYDROUS] | 0.0002 µM | 0.0012 µM |  | 7150 | 8.58 µM | 1232 | 2.34 µM | 0.0019 µM |
